Data on 10 compounds can be found in ChEMBL document CHEMBL1141726, “bis-Pyridinium cyclophanes: novel ligands with high affinity for the blood-brain barrier choline transporter” (Bioorg Med Chem Lett, 2008).

Broadly, the Ki is a dissociation constant, usually derived from enzyme kinetics or from competition with a known ligand.

The structures appear in SMILES notation.

A short description of this assay: Binding affinity to blood-brain barrier choline transporter in rat brain assessed as inhibition of [3H]choline uptake. The format is tissue-based. The gist of the method:
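In situ rat brain perfusion (Allen and Smith modification); inhibition of [3H]choline uptake into brain measured. Ki taken as analogue concentration inhibiting 50% of [3H]-choline uptake, calculated from a single inhibitor concentration. Ki values compared by ANOVA with Bonferroni's multiple comparisons test.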

For `c1ccc2c[n+](CCCCCCCCCCCC[n+]3ccc4ccccc4c3)ccc2c1`, the Ki amounted to 22 µM. The result for `c1ccc2c[n+](CCCCCCCCCC[n+]3ccc4ccccc4c3)ccc2c1` reads 9.5 µM; that for `CCCCCCCC[n+]1cccc([C@@H]2CCCN2C)c1`, 49 µM; that for `c1ccc2c[n+](CCCCCC[n+]3ccc4ccccc4c3)ccc2c1`, 29 µM. With `C1#Cc2ccc[n+](c2)CCCCCCCC[n+]2cccc(c2)C#CCCCCCC1`, the Ki is 0.8 µM. Take `C1#Cc2ccc[n+](c2)CCCCCCCCC[n+]2cccc(c2)C#CCCCCCC1`: the inhibitory constant (Ki) came out at 33.8 µM. The figure for `C1#Cc2ccc[n+](c2)CCCC[n+]2cccc(c2)C#CCCCCCC1` is 15.2 µM; for `C1#Cc2ccc[n+](c2)CCCCCCC[n+]2cccc(c2)C#CCCCCCC1` it is 1.4 µM; for `Cc1ccc[n+](CCCCCCCCCCCC[n+]2cccc(C)c2)c1` it is 36 µM. The figure for `C[N+](C)(C)CCO` [CHOLINE] is 41 µM.
